Laboratory results taken from ChEMBL document CHEMBL5344428, “Discovery, Crystallographic Studies, and Mechanistic Investigations of Novel Phenylalanine Derivatives Bearing a Quinazolin-4-one Scaffold as Potent HIV Capsid Modulators” (J Med Chem, 2023).
pEC50: −log10 of the molar value.

Columns and labels:
[1] = tested on: Human immunodeficiency virus 1; assay: Antiviral activity against HIV1 IIIB infected in human MT4 cells assessed as reduction in virus induced cytopathic effect measured after 5 days by MTT assay; assay type: functional, organism-based; conditions: Human immunodeficiency virus 1, IIIB, MT4, 120 h
In short: (§1)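 MT-4 cells were infected with HIV-1 IIIB or HIV-2 ROD, and cell viability was read by MTT. […] Each value was run in at least triplicate and averaged from at least three independent experiments.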

[2] = Selectivity index, ratio of CC50 for cytotoxicity against human MT4 cells to EC50 for antiviral activity against HIV2 ROD infected in human MT4 cells; assay type: toxicity, cell-based; conditions: read-out: Ratio CC50/EC50
In short: (§2)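 SI is CC50 divided by EC50. CC50 comes from MTT viability of uninfected MT-4 cells. EC50 comes from MTT-read protection of MT-4 cells infected with HIV-1 IIIB or HIV-2 ROD. Each value was run in at least triplicate.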

[3] = Cytotoxicity against human MT4 cells assessed as reduction in cell viability incubated for 5 days by MTT assay; assay type: toxicity, cell-based; conditions: MT4 cells, time 5 day
In short: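 Uninfected MT-4 cells were exposed to compound, and viability was read by the MTT method. […] Each value was run in at least triplicate and averaged from at least three independent experiments.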

[4] = tested on: Human immunodeficiency virus 2; assay: Antiviral activity against HIV2 ROD infected in human MT4 cells assessed as reduction in virus induced cytopathic effect measured after 5 days by MTT assay; assay type: functional, organism-based; conditions: Human immunodeficiency virus 2, ROD, MT4, 120 h; in short: as §1
[5] = Selectivity ratio of EC50 for antiviral activity against HIV1 IIIB infected in human MT4 cells to EC50 for antiviral activity against HIV2 ROD infected in human MT4 cells; assay type: toxicity, cell-based
In short: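 Ratio is EC50 against HIV-1 IIIB divided by EC50 against HIV-2 ROD. Both EC50 values come from MTT-read protection of infected MT-4 cells.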

[6] = Selectivity index, ratio of CC50 for cytotoxicity against human MT4 cells to EC50 for antiviral activity against HIV1 IIIB infected in human MT4 cells; assay type: toxicity, cell-based; conditions: read-out: Ratio CC50/EC50; in short: as §2

Compound	pEC50 [1]	selectivity ratio [2]	CC50 at 120 h [3] [µM]	pEC50 [4]	Ratio EC50 [5]	selectivity ratio [6]
COc1ccc(N(C)C(=O)[C@H](Cc2ccccc2)NC(=O)Cn2ccc(NC(=O)c3ccccc3F)cc2=O)cc1	4.75	10.3	81.4	5.10	2.26	4.55
COc1ccc(N(C)C(=O)[C@H](Cc2cc(F)cc(F)c2)NC(=O)CN(Cc2ccc(F)cc2)C(=O)Cc2ccc(B3OC(C)(C)C(C)(C)O3)cc2)cc1	4.93	5	65.4	4.88	0.89	6
COc1ccc(-n2c([C@H](Cc3ccccc3)NC(=O)CN3CCN(S(=O)(=O)c4ccc(N)cc4)CC3)nc3cc(S(C)(=O)=O)ccc3c2=O)cc1	5.42	> 481	> 168	6.46	10.97	> 43.7
COc1ccc(N(C)C(=O)[C@H](Cc2ccccc2)NC(=O)CN2CCN(C(=O)Cc3c(C)[nH]c4ccccc34)CC2=O)cc1	4.85	13.9	108	5.11	1.84	7.73
COc1ccc(N(C)C(=O)[C@H](Cc2cc(F)cc(F)c2)NC(=O)CN(Cc2ccc(C#N)cc2)C(=O)Cc2ccc(B3OC(C)(C)C(C)(C)O3)cc2)cc1	4.75	3	52.4	4.79	1.09	3
COC(=O)CCSc1nnc([C@H](Cc2ccccc2)NC(=O)Cc2c(C)[nH]c3ccccc23)n1-c1ccc(OC)cc1	4.94	> 11	> 214	4.72	0.59	> 19
COc1ccc(N(C)C(=O)[C@H](Cc2ccccc2)NC(=O)Cn2ccc(NC(=O)c3cccc(F)c3)cc2=O)cc1	4.72	9.36	61.6	5.18	2.87	3.26
COc1ccc(-n2c(SCC(F)F)nnc2[C@H](Cc2ccccc2)NC(=O)Cc2c(C)[nH]c3ccccc23)cc1	5.60	3	24.4	5.13	0.35	10
COc1ccc(N(C)C(=O)[C@H](Cc2ccccc2)NC(=O)Cn2ccc(NC(=O)c3ccccc3)cc2=O)cc1	4.77	17.8	86.5	5.31	3.46	5.15
COc1ccc(-n2c(SCc3cncs3)nnc2[C@H](Cc2ccccc2)NC(=O)Cc2c(C)[nH]c3ccccc23)cc1	6.05	9	33.9	5.40	0.23	38
COc1ccc(N(C)C(=O)[C@H](Cc2cc(F)cc(F)c2)NC(=O)CN2CCN(C(=O)c3ccc(NC(=O)C(F)(F)F)cc3)CC2=O)cc1	4.86	9.09	150	4.78	0.83	10.9
COc1ccc(-n2c(SCc3ncccn3)nnc2[C@H](Cc2ccccc2)NC(=O)Cc2c(C)[nH]c3ccccc23)cc1	5.74	14	106	5.13	0.24	58
COc1ccc(-n2c([C@H](Cc3cc(F)cc(F)c3)NC(=O)CN3CCN(S(=O)(=O)c4ccc([N+](=O)[O-])cc4)CC3)nc3cc(F)ccc3c2=O)cc1	6.31	> 481	> 167	6.46	1.4	> 338
COc1ccc(C(=O)Nc2ccn(CC(=O)N[C@@H](Cc3ccccc3)C(=O)N(C)c3ccc(OC)cc3)c(=O)c2)cc1	4.53	4.98	53.1	4.97	2.78	1.79
COc1ccc(N(C)C(=O)[C@H](Cc2cc(F)cc(F)c2)NC(=O)CN(Cc2ccc(C#N)cc2)C(=O)Cc2c[nH]c3ccc(F)cc23)cc1	4.76	26	148	5.24	2.97	9
COc1ccc(-n2c([C@H](Cc3cc(F)cc(F)c3)NC(=O)CN3CCN(S(=O)(=O)c4ccc(N)cc4)CC3)nc3cc(S(C)(=O)=O)ccc3c2=O)cc1	6.17	> 1040	> 160	6.82	4.53	> 236
COC(=O)CSc1nnc([C@H](Cc2ccccc2)NC(=O)Cc2c(C)[nH]c3ccccc23)n1-c1ccc(OC)cc1	5.52	12	82.3	5.18	0.46	27
COc1ccc(-n2c([C@H](Cc3ccccc3)NC(=O)CN3CCN(S(=O)(=O)c4ccc(N)cc4)CC3)nc3ccccc3c2=O)cc1	6.19	> 1250	> 187	6.82	4.27	> 291
COc1ccc(N(C)C(=O)[C@H](Cc2cc(F)cc(F)c2)NC(=O)CN(Cc2ccccc2)C(=O)Cc2c(C)[nH]c3ccccc23)cc1	5.56	4	28.6	5.19	0.42	10
COc1ccc(-n2c([C@H](Cc3ccccc3)NC(=O)CN3CCN(S(=O)(=O)c4ccc([N+](=O)[O-])cc4)CC3)nc3cc(F)ccc3c2=O)cc1	5.70	> 312	> 175	6.25	3.55	> 88
COc1ccc(N(C)C(=O)[C@H](Cc2cc(F)cc(F)c2)NC(=O)CN(Cc2ccc(F)cc2)C(=O)Cn2nc(C(F)(F)F)c3ccccc32)cc1	5.60	8	108	4.89	0.2	42
COc1ccc(-n2c(SCc3ccc(S(C)(=O)=O)cc3)nnc2[C@H](Cc2ccccc2)NC(=O)Cc2c(C)[nH]c3ccccc23)cc1	5.61	22	172	5.10	0.31	71
COc1ccc(N(C)C(=O)[C@H](Cc2ccccc2)NC(=O)CN2CCN(C(=O)Cc3c[nH]c4ccccc34)CC2=O)cc1	4.82	23	112	5.31	3.06	7.51
COc1ccc(N(C)C(=O)[C@H](Cc2ccccc2)NC(=O)CN2CCN(C(=O)Cc3c[nH]c4ccc(OC)cc34)CC2=O)cc1	4.84	6.15	104	4.77	0.86	7.15
COC(=O)c1ccc(C(=O)Nc2ccn(CC(=O)N[C@@H](Cc3ccccc3)C(=O)N(C)c3ccc(OC)cc3)c(=O)c2)cc1	4.72	6.31	96.2	4.82	1.25	5.04
COc1ccc(N(C)C(=O)[C@H](Cc2cc(F)cc(F)c2)NC(=O)CN(Cc2ccc(F)cc2)C(=O)Cc2c[nH]c3ccc(Br)cc23)cc1	5.53	< 1	17.8	< 4.75	< 0.16	6
COc1ccc(N(C)C(=O)[C@H](Cc2cc(F)cc(F)c2)NC(=O)CN2CCN(C(=O)Cc3c[nH]c4ccc(F)cc34)CC2=O)cc1	5.23	3.23	16.4	5.29	1.16	2.78
COc1ccc(N(C)C(=O)[C@H](Cc2cc(F)cc(F)c2)NC(=O)CN(Cc2ccc(F)cc2)C(=O)Cc2ccc(B(O)O)cc2)cc1	5.36	3	18.9	5.17	0.64	4
COc1ccc(N(C)C(=O)[C@H](Cc2ccccc2)NC(=O)Cn2ccc(NC(=O)c3ccc(C#N)cc3)cc2=O)cc1	4.78	7.69	137	4.75	0.94	8.18
Nc1ccc(S(=O)(=O)N2CCN(CC(=O)N[C@@H](Cc3ccccc3)c3nc4ccccc4c(=O)n3-c3ccc(S(=O)(=O)N4CCOCC4)cc3)CC2)cc1	6.82	> 1560	> 159	7.00	1.5	> 1040
